Measured values from ChEMBL document CHEMBL1139241, “Structure-activity relationship studies of a new series of imidazo[2,1-f]purinones as potent and selective A(3) adenosine receptor antagonists” (Bioorg Med Chem, 2008).

Key:
[1] = biological target: T1, Adenosine receptor A1 (Homo sapiens, UniProt P30542); experiment: Displacement of [3H]DPCPX from human cloned adenosine A1 receptor expressed in CHO cells; type: cell-based
T1 sequence (P30542 whole entry): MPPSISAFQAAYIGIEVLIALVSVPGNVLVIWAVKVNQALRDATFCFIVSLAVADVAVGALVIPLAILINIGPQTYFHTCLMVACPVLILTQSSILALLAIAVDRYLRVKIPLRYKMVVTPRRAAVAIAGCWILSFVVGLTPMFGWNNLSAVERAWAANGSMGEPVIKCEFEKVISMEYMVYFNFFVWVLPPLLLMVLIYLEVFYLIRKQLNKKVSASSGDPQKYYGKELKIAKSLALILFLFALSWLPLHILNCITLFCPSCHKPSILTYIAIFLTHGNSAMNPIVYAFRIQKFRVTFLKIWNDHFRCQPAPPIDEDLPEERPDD

[2] = biological target: Adenosine receptor A2a (Homo sapiens, UniProt P29274); experiment: Displacement of [3H]ZM241385 from human cloned adenosine A2A receptor expressed in CHO cells; type: cell-based
[3] = biological target: T2, Adenosine receptor A2b (Homo sapiens, UniProt P29275); experiment: Antagonist activity at human cloned adenosine A2B cells expressed in CHO cells assessed as inhibition of NECA-stimulated cAMP production; type: functional, cell-based
T2 sequence (P29275 whole entry): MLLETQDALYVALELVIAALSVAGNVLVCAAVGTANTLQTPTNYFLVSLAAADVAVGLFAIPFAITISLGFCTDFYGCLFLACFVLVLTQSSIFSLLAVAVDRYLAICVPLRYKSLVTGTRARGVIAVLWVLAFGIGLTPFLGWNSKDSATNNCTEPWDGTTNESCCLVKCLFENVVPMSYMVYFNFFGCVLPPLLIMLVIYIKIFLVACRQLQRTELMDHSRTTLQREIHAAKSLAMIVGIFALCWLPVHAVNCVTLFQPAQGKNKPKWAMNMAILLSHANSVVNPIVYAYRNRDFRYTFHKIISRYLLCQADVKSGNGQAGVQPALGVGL
In short: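 CHO cells with human A2B receptor, trypsin-detached, 1×10^6 cells/assay, in buffered salt medium pH 7.4 with 2 IU/ml adenosine deaminase and Ro 20-1724, preincubated 10 min at 37 °C. Antagonism of 100 nM NECA-stimulated cAMP. Stopped with cold 6% TCA, ether-extracted, cAMP measured by [3H]cAMP competition protein binding. IC50 from sigmoid nonlinear regression, n = 4, mean ± SEM.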

[4] = biological target: T3, Adenosine receptor A3 (Homo sapiens, UniProt P0DMS8); experiment: Displacement of [3H]MRE3008F20 from human cloned adenosine A3 receptor expressed in CHO cells; type: cell-based
T3 sequence (P0DMS8 whole entry): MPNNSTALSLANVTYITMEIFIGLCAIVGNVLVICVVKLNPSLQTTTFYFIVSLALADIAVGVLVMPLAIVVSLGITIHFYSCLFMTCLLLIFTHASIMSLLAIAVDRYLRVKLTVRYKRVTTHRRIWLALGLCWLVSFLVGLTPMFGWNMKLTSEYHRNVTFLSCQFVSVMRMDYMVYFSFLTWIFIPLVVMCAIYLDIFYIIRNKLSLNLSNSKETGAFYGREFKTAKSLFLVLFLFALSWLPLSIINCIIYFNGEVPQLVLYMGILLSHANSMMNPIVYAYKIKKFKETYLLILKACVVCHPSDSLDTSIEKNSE

Chain of Adenosine receptor A2a (P29274 whole entry): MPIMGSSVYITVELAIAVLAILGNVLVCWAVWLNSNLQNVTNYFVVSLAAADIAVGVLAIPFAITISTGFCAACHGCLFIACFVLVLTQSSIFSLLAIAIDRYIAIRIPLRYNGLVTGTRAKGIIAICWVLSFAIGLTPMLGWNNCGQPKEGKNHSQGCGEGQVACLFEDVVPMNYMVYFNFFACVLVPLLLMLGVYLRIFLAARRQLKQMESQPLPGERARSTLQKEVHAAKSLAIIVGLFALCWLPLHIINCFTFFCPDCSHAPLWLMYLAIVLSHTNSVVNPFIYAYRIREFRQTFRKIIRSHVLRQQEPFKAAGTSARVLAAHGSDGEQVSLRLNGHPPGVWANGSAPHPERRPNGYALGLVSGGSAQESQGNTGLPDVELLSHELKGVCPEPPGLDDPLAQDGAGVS

Ki [1] [µM] | Ki [2] [µM] | IC50 [3] [µM] | Ki [4] [µM] | SMILES
> 1 | > 1 | > 1 | 0.038 | Cc1cn2c(nc3c2c(=O)n(CCO)c(=O)n3Cc2ccccc2)[nH]1
> 1 | > 1 | > 1 | 0.11 | Cc1cn2c(nc3c2c(=O)n(CCCO)c(=O)n3Cc2ccccc2)[nH]1
> 1 | > 1 | > 1 | > 1 | CCn1c(C)cn2c3c(=O)[nH]c(=O)n(Cc4ccccc4)c3nc12
> 1 | > 1 | > 1 | 0.098 | Cc1cn2c(nc3c2c(=O)n(CCN(C)C)c(=O)n3Cc2ccccc2)[nH]1
> 1 | > 1 | > 1 | > 1 | Cn1c(=O)c2c(nc3[nH]c(-c4ccccc4)cn32)n(C)c1=O
> 1 | > 1 | > 1 | 0.148 | Cc1cn2c(nc3c2c(=O)[nH]c(=O)n3Cc2ccccc2)[nH]1
– | – | > 1 | – | CCCn1c(=O)c2c(nc3[nH]c(-c4ccc(F)cc4)cn32)n(Cc2ccccc2)c1=O
– | – | > 1 | – | CCCn1c(=O)c2c(nc3n2CC(c2ccccc2)=C3)n(Cc2ccccc2)c1=O
> 1 | > 1 | > 1 | 0.015 | C#CCn1c(=O)c2c(nc3[nH]c(C)cn32)n(Cc2ccccc2)c1=O
– | – | > 1 | – | CCCn1c(=O)c2c(nc3[nH]c(-c4ccc(-c5ccccc5)cc4)cn32)n(Cc2ccccc2)c1=O
> 1 | > 1 | > 1 | 0.02 | CCOC(=O)Cn1c(=O)c2c(nc3[nH]c(C)cn32)n(Cc2ccccc2)c1=O
– | – | > 1 | – | CCCn1c(=O)c2c(nc3[nH]c(-c4ccccc4)cn32)n(Cc2ccccc2)c1=O
> 1 | > 1 | > 1 | 0.2 | CCCn1c(=O)c2c(nc3n(CC)c(C)cn23)n(Cc2ccccc2)c1=O
> 1 | > 1 | > 1 | 0.00513 | C=CCn1c(=O)c2c(nc3[nH]c(C)cn32)n(Cc2ccccc2)c1=O
> 1 | > 1 | > 1 | 0.057 | CCCn1c(=O)c2c(nc3[nH]c(C)cn32)n(Cc2cccnc2)c1=O
> 1 | > 1 | > 1 | > 1 | Cc1cn2c3c(=O)[nH]c(=O)n(Cc4ccccc4)c3nc2n1C(C)CO (stereo not given)
– | – | > 1 | – | CCCn1c(=O)c2c(nc3[nH]c(-c4ccc(OC)cc4)cn32)n(Cc2ccccc2)c1=O
> 1 | > 1 | > 1 | 0.034 | CCCn1c(=O)c2c(nc3[nH]c(C)cn32)n(Cc2ccccn2)c1=O
> 1 | > 1 | > 1 | 0.182 | CC(=O)Cn1c(=O)c2c(nc3[nH]c(C)cn32)n(Cc2ccccc2)c1=O
> 1 | > 1 | > 1 | 0.141 | CCCn1c(=O)c2c(nc3[nH]c(C)cn32)n(Cc2ccncc2)c1=O
